From PubChem BioAssay come the findings set out here.

A short description of experiment [1]: inhibitors of TNFa-induced NFkB p65 translocation, primary screen, imaging, HUVEC, MLSMR starter and 10KST1 sets (AID 438;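 active = inhibition above 20% together with a positive visual image hit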;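 note: compound added about 3h40 before a 20 min TNFalpha stimulation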;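 for inhibition: signal is the nuclear over cytoplasmic p65 intensity ratio per well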). Particulars: HUVEC TNFa-induced p65 nuclear translocation; cell count: measured here: nuclei count (cytotoxicity indicator), at 2.08 µM; inhibition: at 2 µM, stronger effect = higher value, 0% TNFa-plus-vehicle, 100% no-TNFa wells.
Experiment [2] is described as follows: endothelial E-selectin expression blockers – imaging, HUVEC, immunofluorescence, MLSMR starter and 10KST1 sets, primary screen (AID 487;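 active = visually confirmed hit in the image check and inhibition above 20%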;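 for inhibition: signal is fraction of cell area covered by stained E-selectin grains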;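 for nuclei count: 100% = median nuclei count of all wells on the same plate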). Particulars: HUVEC TNFalpha-induced E-selectin immunofluorescence imaging, at 2 µM; inhibition: stronger effect = higher value; nuclei count: measured here: cell number, toxicity.
A short description of experiment [3]: Primary imaging screen for DUSP6 inhibitors that restore phospho-Erk in transfected HeLa cells, chemical complementation (AID 609;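 active = compounds giving at least 50% inhibition in the cell-based MKP-3 phosphatase rescue imaging test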;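 for inhibition: phospho-Erk level distribution per well compared with pooled transfected vehicle control wells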). Particulars: HeLa MKP-3 transfected, phospho-Erk imaging KS statistic, at 10 µM, cells stimulated with TPA for 15 min.
Experiment [4] has as its target Dual specificity protein phosphatase 6 (Homo sapiens) (UniProt Q16828). The description is as above. Particulars: HeLa MKP-3 transfected, phospho-Erk imaging KS statistic; at 10 µM; stronger effect = higher value; cells stimulated with TPA for 15 min.
The target of experiment [5] is Voltage-gated potassium channel subunit beta-2 (Rattus norvegicus) (UniProt P62483). Nature of the experiment: inhibitors of rat Kvbeta2 reductase activity – biochemical, NADPH fluorescence, primary screen (AID 622;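 active = fluorescence slope higher than the sample average by over 3 SD, cut at about -0.22 in these data, passing the limit was not always enough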;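 note: slope of raw intensity against log time taken from 70 to 1610 s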). Particulars: recombinant KvBeta, 4-cyanobenzaldehyde reduction, at 10 µM, stronger effect = higher value.
Sequence of Voltage-gated potassium channel subunit beta-2 (Rattus norvegicus) (P62483 whole entry, looked up): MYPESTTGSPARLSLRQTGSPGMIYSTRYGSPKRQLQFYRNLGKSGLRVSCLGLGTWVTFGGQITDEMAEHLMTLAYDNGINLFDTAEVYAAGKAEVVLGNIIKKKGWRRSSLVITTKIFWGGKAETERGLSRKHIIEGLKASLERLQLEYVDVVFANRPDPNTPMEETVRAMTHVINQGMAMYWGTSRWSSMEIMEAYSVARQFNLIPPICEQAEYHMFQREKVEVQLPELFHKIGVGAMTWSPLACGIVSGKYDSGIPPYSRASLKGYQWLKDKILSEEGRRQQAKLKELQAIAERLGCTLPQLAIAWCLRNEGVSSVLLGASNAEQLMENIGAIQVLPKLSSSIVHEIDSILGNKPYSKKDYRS
For experiment [6] the target is unchanged. Nature of the experiment: enhancers of rat Kvbeta2 NADPH turnover – biochemical, NADPH fluorescence, primary screen (AID 623).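 Note: fluorescence intensity change per second fitted from 20 to 320 s.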 Particulars: Recombinant KvBeta, NADPH fluorescence decrease slope, 10 min; at 10 µM; stronger effect = lower value.
The target in experiment [7] is Alpha-2C adrenergic receptor (Homo sapiens) (UniProt P18825). Nature of the experiment: compounds altering alpha2C-coupled GIRK flux – cell-based, HEK293 alpha2C/GIRK1/2, thallium flux, primary screen (AID 624;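 active = fluorescence slope after compound addition differing from the mean of all screened samples at 99.7% confidence, in either direction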;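 note: slope of fluorescence ratio to pre-addition baseline per second over 15 to 24 s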). Particulars: thallium flux BTC fluorescence, at 10 µM, actives lie on both sides.
Sequence of Alpha-2C adrenergic receptor (Homo sapiens) (P18825 whole entry, looked up): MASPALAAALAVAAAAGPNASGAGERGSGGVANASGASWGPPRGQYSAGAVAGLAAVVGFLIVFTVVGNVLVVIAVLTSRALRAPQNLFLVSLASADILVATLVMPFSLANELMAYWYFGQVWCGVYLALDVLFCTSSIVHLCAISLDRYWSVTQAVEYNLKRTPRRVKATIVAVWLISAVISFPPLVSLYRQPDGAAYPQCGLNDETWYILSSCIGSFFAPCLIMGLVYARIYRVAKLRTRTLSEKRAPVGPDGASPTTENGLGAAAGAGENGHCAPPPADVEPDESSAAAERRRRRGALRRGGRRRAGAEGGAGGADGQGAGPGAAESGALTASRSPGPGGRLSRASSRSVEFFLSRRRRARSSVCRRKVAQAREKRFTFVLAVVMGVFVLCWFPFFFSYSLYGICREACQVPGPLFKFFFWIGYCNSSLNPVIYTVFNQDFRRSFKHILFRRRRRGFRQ
Experiment [8] can be described thus: inhibitors of larval lipid processing in zebrafish, primary screen, whole organism, PED6 fluorescence, gall bladder and intestine (AID 686;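 active = a full or partial loss of lipid-probe fluorescence in the fish gall bladder, intestine or both, judged by eye; inactive = no fluorescence loss, or compound toxic to the fish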;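 note: larvae 5 to 7 days old with five fish per well; signal comes from phospholipase A2 cleavage of quenched PED6 carried via bile; overnight exposure to compound and PED6 before scoring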). Particulars: Zebrafish larvae PED6 lipid processing, fluorescence scoring; screened at 20 µM (by protocol). A digest of the protocol:
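Test system – live zebrafish larvae aged 5-7 days, whole organism · Buffer or medium – E3 fish medium · Reagent – quenched phospholipase substrate PED6, 100 nM final, ingested by larvae · Doses – 20 µM single dose · Incubation – overnight compound and PED6 incubation · Technique – visual fluorescence microscopy scoring of gall bladder, gut · Read-out basis – visual per-well fluorescence inhibition score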

A short description of experiment [9]: loss of swimming-algae plug formation – whole organism, Chlamydomonas reinhardtii, WT vs cilia-less mutant, absorbance, 96-well, primary screen (AID 463189;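 active = inhibition at or above 50% relative to wild type and mutant plate controls; inactive = inhibition below 50%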;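 note: 0% = wild type cc124 cells in DMSO and 100% = ciliumless bld1 mutant cells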). Particulars: Chlamydomonas reinhardtii gravitaxis, OD600 absorbance, 2 days; at 10 µM; stronger effect = higher value.
The mark [10] stands for this setting: measured here: cell density z-score.
The mark [11] stands for this setting: measured here: nuclear c-Myc green intensity z-score.
Setting [12] is: measured here: nuclear pErk red intensity z-score, stronger effect = higher value.

Structures are written as SMILES. Active and inactive are the calls of the source.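 Rule for the calls, unless noted: active = NADPH fluorescence slope more negative than the mean of all samples by about 3 SD, 99.7% confidence; inactive = the rest.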

What is called inhibition is the change of the read-out against control, counted positive when it falls.

Sequence of Dual specificity protein phosphatase 6 (Homo sapiens) (Q16828 whole entry, looked up): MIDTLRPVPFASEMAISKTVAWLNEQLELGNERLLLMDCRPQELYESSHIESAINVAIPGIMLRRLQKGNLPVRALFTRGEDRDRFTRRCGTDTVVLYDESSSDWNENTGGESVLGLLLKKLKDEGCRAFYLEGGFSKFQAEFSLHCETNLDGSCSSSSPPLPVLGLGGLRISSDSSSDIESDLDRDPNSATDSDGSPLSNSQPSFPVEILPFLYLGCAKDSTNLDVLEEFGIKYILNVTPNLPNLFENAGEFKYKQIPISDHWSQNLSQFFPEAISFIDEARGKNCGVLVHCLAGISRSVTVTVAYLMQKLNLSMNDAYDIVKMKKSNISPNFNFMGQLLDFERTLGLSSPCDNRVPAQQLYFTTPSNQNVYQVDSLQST

`N#Cc1c(SCC(=O)O)nc(N2CCCCC2)c2c1CCCC2`: the cell count in experiment [1] came to 555. The inhibition in experiment [1] was 7.3% (inactive); in [2] it was -50% (inactive); in [4], 16.8% (inactive); in [9], 6.88% (inactive). This compound also had a nuclei count in experiment [2] of 123%. Further, the z-score was 0.186 in [3] (setting [10]), -1.79 in experiment [3] (setting [11]) and 0.996 in experiment [3] (setting [12]). Moreover, the fluorescence slope in experiment [5] was -0.535 (inactive). In experiment [6], the NADPH fluorescence slope was -4.5e-05 (inactive). Besides, in experiment [7], the slope is 0.00499 (inactive). Further, the compound was called inactive in experiment [8].
With `Cc1ccc(C(=O)CSC2=C(C#N)C(c3ccco3)C3=C(CCCC3=O)N2)cc1` (stereo unspecified), the cell count in experiment [1] came out at 333. Besides, the inhibition was -7.4% (inactive) in [1], -98.2% (inactive) in experiment [2], 1.42% (inactive) in [4] and 8.93% (inactive) in [9]. The nuclei count in [2] was determined as 165%. The results for the z-score in experiment [3] (setting [10]), in experiment [3] (setting [11]) and in experiment [3] (setting [12]) were 1.35, -1.13 and 0.366, respectively. In addition, in experiment [5], the fluorescence slope is -0.449 (inactive). Further, the NADPH fluorescence slope in [6] was -0.000148 (inactive). The slope in [7] was 0.00654 (inactive). For the same compound, the compound was classed as inactive in experiment [8].
For the compound `COc1ccc(-n2c(=O)c3c4c(sc3n3c(C)nnc23)CC(C)CC4)cc1` (stereo unspecified), in [1], the cell count turned out to be 617. For the same compound, the inhibition in experiment [1] is 3.9% (inactive); in experiment [2], 15.9% (inactive); in [4] it was -0.608% (inactive); in [9], 53.4% (active). This compound had a nuclei count in experiment [2] of 162%. Also, the z-score in experiment [3] (setting [10]) is -1.05; in experiment [3] (setting [11]), 0.383; in experiment [3] (setting [12]) it was -0.315. Moreover, the fluorescence slope in [5] was -0.324 (inactive). Further, the NADPH fluorescence slope in [6] is 8.8e-06 (inactive). Besides, the slope in experiment [7] was 0.00514 (inactive). Further, the outcome in [8] was inactive.
For the compound `CC1(C)Cc2c(c(-c3ccccc3)nc3[nH][nH]c(=O)c23)CO1`, the cell count in [1] was found to be 666. Moreover, the inhibition in experiment [1] was -17.1% (inactive); in [2] it was -370% (inactive); in [4] it was -3.98% (inactive); in [9], 21% (inactive). In addition, the nuclei count in [2] came out at 162%. For the same compound, the z-score was 0.742 in experiment [3] (setting [10]), -0.0557 in experiment [3] (setting [11]) and 0.36 in experiment [3] (setting [12]). Besides, in experiment [5], the fluorescence slope was -0.513 (inactive). The NADPH fluorescence slope in experiment [6] was -7.2e-05 (inactive). Further, the slope in experiment [7] is 0.00403 (inactive). Further, in [8], the outcome was inactive.
In the case of `O=S(=O)(c1ccccc1)N1CCC(N2CCN(c3ccccc3)CC2)CC1`, the cell count in experiment [1] turned out to be 454. Besides, the inhibition is -26.3% (inactive) in experiment [1], -98.2% (inactive) in experiment [2], -3.95% (inactive) in experiment [4] and 1.95% (inactive) in [9]. Also, in experiment [2], the nuclei count is 140%. Further, the z-score in experiment [3] (setting [10]) is -1.37; in experiment [3] (setting [11]), -0.201; in experiment [3] (setting [12]), -1.07. Further, in experiment [5], the fluorescence slope was -0.326 (inactive). Also, the NADPH fluorescence slope in experiment [6] was 1.7e-05 (inactive). Further, the slope in experiment [7] is 0.006 (inactive). Also, the call in experiment [8] was inactive.
With `O=CNC(=O)c1ccccc1C(=O)O`, the cell count in experiment [1] is 545. For the same compound, the inhibition in [1] was -5.9% (inactive); in [2], -60.7% (inactive); in experiment [4] it was 11.9% (inactive); in [9], 28.5% (inactive). In addition, the nuclei count in experiment [2] was 162%. Further, the z-score in [3] (setting [10]) is 1.01; in experiment [3] (setting [11]), -0.571; in experiment [3] (setting [12]), -1.1. Moreover, the fluorescence slope in [5] is -0.522 (inactive). Besides, the NADPH fluorescence slope in experiment [6] is -2.4e-05 (inactive). The slope in experiment [7] was 0.00526 (inactive). Moreover, the outcome in experiment [8] was inactive.
`COc1cccc(-c2nc(N3CCCCC3)c3ccccc3n2)c1O`: the cell count in experiment [1] amounted to 528. Moreover, the inhibition is 1.2% (inactive) in experiment [1], -31.1% (inactive) in experiment [2], 1.6e-07% (inactive) in [4] and 15% (inactive) in [9]. For the same compound, the nuclei count in [2] was 142%. The z-score was 1.81 in [3] (setting [10]), 0.268 in experiment [3] (setting [11]) and -0.772 in experiment [3] (setting [12]). Also, in experiment [5], the fluorescence slope was -0.405 (inactive). For the same compound, the NADPH fluorescence slope in experiment [6] is -3.2e-05 (inactive). In addition, the slope in experiment [7] is 0.0042 (inactive). Further, the compound was classed as inactive in experiment [8].
On to `CC(C)Cn1cnc2c(c1=O)c1nc3ccccc3nc1n2Cc1ccc2c(c1)OCO2`, for which the cell count in experiment [1] was found to be 361. Also, the inhibition is -3.7% (inactive) in experiment [1], -15.2% (inactive) in [2], 9.42% (inactive) in [4] and 1.23% (inactive) in experiment [9]. In experiment [2], this compound came in with a nuclei count of 149%. The z-score was 0.279 in experiment [3] (setting [10]), -0.729 in [3] (setting [11]) and -0.248 in experiment [3] (setting [12]). In addition, the fluorescence slope in experiment [5] is -0.393 (inactive). In addition, the NADPH fluorescence slope in experiment [6] is -0.000121 (inactive). Further, the slope in experiment [7] was 0.00801 (inactive). Moreover, in experiment [8], the result was inactive.
`COC(=O)CNc1nc(-c2cccnc2)nc2ccccc12`: the cell count in [1] stood at 543. Further, the inhibition in [1] was -5.9% (inactive); in [2], -23.5% (inactive); in [4], -11.9% (inactive); in [9], -0.905% (inactive). The compound also showed a nuclei count in experiment [2] of 156%. For the same compound, the figures for the z-score in [3] (setting [10]), in [3] (setting [11]) and in [3] (setting [12]) were -0.375, 1.95 and 0.774, respectively. Also, in [5], the fluorescence slope is -0.327 (inactive). For the same compound, the NADPH fluorescence slope in experiment [6] is 8.2e-06 (inactive). Besides, in experiment [7], the slope is 0.0052 (inactive). Moreover, the compound was classed as inactive in experiment [8].
As to `Clc1ccc2nc(CSc3nc4ccccc4o3)cn2c1`, the cell count in experiment [1] amounted to 405. The inhibition in [1] is -12.3% (inactive); in experiment [2], -79.3% (inactive); in experiment [4], 11.9% (inactive); in experiment [9] it was -14.7% (inactive). This compound gave a nuclei count in experiment [2] of 99.4%. Moreover, the results for the z-score in experiment [3] (setting [10]), in experiment [3] (setting [11]) and in experiment [3] (setting [12]) were -0.399, -0.856 and -1.36, respectively. Besides, in experiment [5], the fluorescence slope was -0.49 (inactive). In addition, the NADPH fluorescence slope in experiment [6] is -0.000153 (inactive). In [7], the slope was 0.00552 (inactive). Also, the call in experiment [8] was inactive.
For `CCOC(=O)C1CCN(c2nc3ccccc3nc2C(C#N)C(=O)NCCc2ccccc2)CC1` (stereo unspecified), in experiment [1], the cell count was 441. Further, the inhibition in experiment [1] was 3.4% (inactive); in [2], -167% (inactive); in [4] it was 13.2% (inactive); in experiment [9] it was 13.3% (inactive). The same compound returned a nuclei count in experiment [2] of 184%. Besides, the z-score in experiment [3] (setting [10]) was 0.0297; in experiment [3] (setting [11]), 0.625; in experiment [3] (setting [12]), -0.588. In experiment [5], the fluorescence slope was -0.426 (inactive). The NADPH fluorescence slope in experiment [6] is -6.6e-05 (inactive). The slope in experiment [7] is 0.00158 (inactive). For the same compound, the compound was classed as inactive in experiment [8].
Turning to `Cn1c(NCCN2CCCCC2)cc(=O)n(C)c1=O`, in experiment [1], the cell count was found to be 625. Moreover, the inhibition in [1] was 4.3% (inactive); in [2], -24.8% (inactive); in experiment [4] it was -1.12% (inactive); in experiment [9], 9.26% (inactive). This compound registered a nuclei count in experiment [2] of 125%. The z-score in experiment [3] (setting [10]) was 1.35; in experiment [3] (setting [11]), -0.0759; in experiment [3] (setting [12]), -0.233. For the same compound, the fluorescence slope in [5] is -0.492 (inactive). In experiment [6], the NADPH fluorescence slope is -0.000171 (inactive). Further, the slope in experiment [7] was 0.00437 (inactive). Further, the outcome in experiment [8] was inactive.
